Bioassay records: PubChem BioAssay, several laboratories
In the library only some 3.6% were active in any assay of this set; here they are far more common.
ATG4B inh = blocks human ATG4B protease cleavage of LC3 substrate; Q9Y4P1; ATG4B cleavage of LC3-PLA2, NBD-HPC fluorescence, 1 h; inhibition, % at 8.33 µM; 340,000 tested, 0.51% active; AID 504462; in the data active means inhibition above about 40%
GRIN3A LBD mod = modulators (binders) of human NR3A ligand-binding domain. NR3A LBD differential scanning fluorimetry, Tm shift; 0% = protein alone, 100% = glycine-bound protein. Tm shift relative to glycine control, % at 25 µM. 340,000 tested, 2.5% active;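 active means melting temperature shift of at least 10% of the positive control shift, at one fixed dose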
UCH37 DUB inh = human UCH37 deubiquitinating enzyme inhibition; Q9Y5K5; purified proteasome/UCH37, Ub-AMC cleavage fluorescence; inhibition, % (concentration not given with the values); 330,000 tested, 0.33% active; AID 588478;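 active means mean inhibition over replicate wells above about 20%, limit read from the data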
Target sequence (Q9Y5K5 whole entry, looked up): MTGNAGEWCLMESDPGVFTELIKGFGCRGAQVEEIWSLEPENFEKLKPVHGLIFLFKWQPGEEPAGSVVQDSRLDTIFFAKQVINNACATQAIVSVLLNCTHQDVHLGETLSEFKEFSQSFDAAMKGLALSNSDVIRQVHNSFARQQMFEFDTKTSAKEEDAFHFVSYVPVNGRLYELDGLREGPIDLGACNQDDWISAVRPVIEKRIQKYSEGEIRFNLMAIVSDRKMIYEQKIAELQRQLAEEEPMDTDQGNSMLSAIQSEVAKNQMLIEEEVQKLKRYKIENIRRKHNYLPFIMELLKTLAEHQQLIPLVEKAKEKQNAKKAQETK
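Schedule: 30 min plus 25 min, room temperature / Material: human UCH37 within purified proteasomes / Technique: AMC fluorescence intensity at 355/460 nm / Buffer or medium: pH 7.4 Tris-HCl (50 mM) with ovalbumin, ATP-MgCl2, DTT / Controls: wells without proteasome as full block, compound-free enzyme plus substrate as uninhibited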
NadD inh = NadD (S. aureus) enzyme inhibition | purified NadD enzyme, colorimetric absorbance read-out | AID 602399 | inhibition, % at 20 µM | 360,000 tested, 0.78% active; in the data active means inhibition above about 26%
SENP1 FRET inh = inhibitors of human SENP1 SUMO protease catalytic domain | 360,000 tested, 0.21% active | recombinant SENP1 catalytic domain, CyPet-SUMO1-YPet FRET cleavage | inhibition, % at 10 µM | AID 624204;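 active means inhibition at least 30% at 10 µM, raw YFP signal under a set limit, fluorescence ratio 0.5 to 1.5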
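material = recombinant human SENP1 catalytic domain, His6-tagged | quantity = 20 pM enzyme | reagent = 25 nM SUMO1 FRET substrate | compound dosing = 10 µM single point, 0.5% DMSO | timing = 50 min enzyme reaction, room temperature, light-protected | detection = FRET, CFP and YFP emission | control set = no-enzyme low, enzyme-DMSO high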
ATG4B confirm = ATG4B (human) inhibition, single-dose confirmed. shares compounds with ATG4B inh. ATG4B protease fluorescent substrate cleavage assay. inhibition, % at 8.33 µM. 320 tested, 92% active; in the data active means inhibition above about 39%
PLA2 counter = counter-screen for ATG4B inhibitors: human phospholipase A2; purified PLA2, NBD-C6-HPC fluorescence, 45 min; 1,600 tested, 66% active; shares compounds with ATG4B inh; inhibition, % at 8.33 µM; in the data active means inhibition above about 50%
Target sequence (P04054 whole entry, looked up): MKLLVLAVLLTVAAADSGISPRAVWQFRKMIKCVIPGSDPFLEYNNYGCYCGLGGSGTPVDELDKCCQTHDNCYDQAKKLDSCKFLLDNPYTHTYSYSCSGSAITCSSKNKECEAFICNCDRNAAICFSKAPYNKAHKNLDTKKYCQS
Hits are given with their value; 0 = inactive; - = no result given.

SMILES	ATG4B inh	GRIN3A LBD mod	UCH37 DUB inh	NadD inh	SENP1 FRET inh	PLA2 counter	others
Cc1cccc(NC(=O)CN2C(=O)N/C(=C/c3cc(C)n(-c4ccncc4)c3C)C2=O)c1	0	0	0	0	0	-
O=C(CSc1nnc(COc2ccc(Cl)cc2)n1Cc1ccco1)c1ccccc1F	44	0	0	0	0	0	ATG4B confirm=57
COC(=O)c1ccc(NC(=S)NC2CCc3ccccc32)cc1 (configuration not stated)	48	0	0	0	0	56
COc1cc(C=Nn2cnnc2)ccc1OS(=O)(=O)c1ccccc1[N+](=O)[O-]	-	-	0	-	-	-
CCN1CCN(c2c(Cl)cccc2NC(=O)c2ccc3c(c2)OCCO3)CC1	65	0	0	0	0	67
CC(C=NNC(=O)CNc1n[nH]c(=O)[nH]c1=O)c1ccccc1 (configuration not stated)	-	-	0	-	-	-
CCC(=O)c1ccc(N2CCN(C(=O)c3ccc(F)cc3)CC2)c(F)c1	0	0	0	0	0	-
Cc1nc(CSc2ccc(Cl)cc2)cc(NCc2ccccc2)n1	73	0	0	0	0	79
Brc1ccc2c(c1)C(c1ccc(N3CCOCC3)cc1)=NNC(c1cccs1)=N2	65.9	0	0	0	0	64.5
O=C(CSc1ncnc2sc3c(c12)CCCC3)c1ccco1	41.0	0	0	0	0	51.1
COc1ccc(C2=NOC(Cn3nc(C(=O)NCc4cccc(Br)c4)cc3-c3ccccc3)C2)cc1 (configuration not stated)	53.2	0	0	0	0	59.5
COc1ccc(OC)c(C=NNC(=O)CSc2cc(C)nc3c(OC)cccc23)c1	-	-	0	-	-	-
N#C/C(=C/c1ccc2c(c1)OCO2)C(=O)NCCc1c[nH]c2ccccc12	0	0	0	0	0	-
Cc1ccc(-n2cc(CN3CCC(O)(c4ccccn4)CC3)c(-c3ccc(F)cc3)n2)cc1	61.2	0	0	0	0	52.3
CSc1nc(N2CCOCC2)c2c3c(sc2n1)CCC3	49	0	0	0	0	50
CCn1c(COc2ccc(Cl)cc2)nnc1SC1CCc2ccccc2C1=O (configuration not stated)	88	0	0	0	0	84
Nc1c(C=C2C=CC(=O)C=C2)c(=O)nc2snc(SCc3ccccc3)n12	40.4	18.1	0	0	0	0	ATG4B confirm=76.3
O=C(NN=Cc1ccccn1)c1cccs1	-	-	0	-	-	-
Cc1ccc(C)c(OCc2cc(C(=O)N3CCc4sccc4C3)no2)c1	45.8	0	0	0	0	81.1
CCN1CCN(CC(=O)NN=Cc2ccc(F)cc2F)CC1	-	-	0	-	-	-
COc1ccccc1N=Nc1nc(-c2ccccc2)c(-c2ccccc2)[nH]1	0	0	0	0	0	-
CCOC(=O)C1=C(N)n2c(s/c(=C\c3ccco3)c2=O)=C(C(=O)OCC)C1c1ccco1 (configuration not stated)	0	0	-	0	0	-
Cc1ccsc1C=NNc1nc(=O)[nH]nc1C	-	-	0	-	-	-
O=C1N/C(=N\N=C\c2cccs2)SC1Cc1ccc(Cl)cc1 (configuration not stated)	43	0	-	0	0	0
COc1cc(C(c2nnnn2C2CCCC2)N2CCN(C)CC2)cc(OC)c1OC (configuration not stated)	0	0	0	0	0	-
SMILES	ATG4B inh	GRIN3A LBD mod	UCH37 DUB inh	NadD inh	SENP1 FRET inh	PLA2 counter	others
CCCC(=NNC(=O)c1ccccc1Cl)c1ccccc1	-	-	0	-	-	-
CN(c1ccccc1)C1CCCCC1NS(=O)(=O)c1ccc(Cl)cc1 (configuration not stated)	57	0	0	0	0	64
Cc1cc(=O)[nH]c(N=C(N)Nc2ccc(Oc3ccccc3)cc2)n1	-	-	0	-	-	-
OCCN1CCN(C(=S)c2ccc(Cl)cc2)CC1	0	0	0	0	0	-
CC(C)c1ccc(NC2CCCN(C(=O)c3cnn(C(C)C)c3)C2)cc1 (configuration not stated)	45	0	0	0	0	0	ATG4B confirm=53
Cc1ccc(C=NNC(=O)CNC(=O)COc2ccccc2)cc1	-	-	0	-	-	-
COc1ccc(N(CC(=O)NN=Cc2ccc(C(=O)O)cc2)S(=O)(=O)c2ccc(NC(C)=O)cc2)cc1	-	-	0	-	-	-
OCCNc1nc(SCc2ccccc2)nc2sc3c(c12)CCC3	69.1	0	0	0	0	90.3
Cc1ccc(C=NNC(=O)c2cccc3ccccc23)o1	-	-	0	-	-	-
Clc1ccccc1Nc1ncnc2c1nnn2Cc1ccccc1	56.1	0	0	0	0	57.5
N#CC(=NNc1cccc(C(F)(F)F)c1)C(=O)c1csc(-c2cccnc2)n1	-	-	0	-	-	-
COC(=O)/C=C1\SC(=Nc2ccc(Cl)c(Cl)c2)NC1=O	79.0	0	-	0	0	0	ATG4B confirm=79.2
Cc1ccc(OCc2ccc(C(=O)NN)o2)c([N+](=O)[O-])c1	0	0	0	0	0	-
Cc1ccc(/C=C/C(O)=C2/C(=O)N(C)C3(C)CC2c2ccccc2O3)cc1 (configuration not stated)	0	0	0	0	0	-
CC1=CC(=N/N=C2/NC(=O)C(CC(=O)Nc3ccccc3F)S2)CC(C)(C)C1 (configuration not stated)	-	-	0	-	-	-
O=C1CC(c2ccccc2Cl)CC(O)=C1C=Nc1ccccc1 (configuration not stated)	53	0	0	0	0	53
COCCNC(=O)/C(C#N)=C/c1c(N2CCN(c3ccc(OC)cc3)CC2)nc2c(C)cccn2c1=O	0	0	0	0	0	-
Oc1ccc(Cl)cc1Sc1cc(Cl)ccc1O	47.0	24.6	-	0	0	0	ATG4B confirm=58.6
Cc1ccc(NC(=O)c2cc(NC(=O)CCC(=O)O)ccc2N2CCCCC2)cc1	45.9	0	0	0	0	0
Fc1ccc(CSc2nc3ccccc3[nH]2)c2ccccc12	66	0	0	0	0	74
COc1ccc(C(=O)NN=C/C(C)=C/c2ccccc2)cc1OC	-	-	0	-	-	-
COc1ccc(CNC(=O)C(c2ccc(C)o2)N(C(=O)c2csnn2)c2ccc(C(C)C)cc2)cc1 (configuration not stated)	43	0	0	0	0	0
